In ChEMBL document CHEMBL1146273, “Kynurenic acid amides as novel NR2B selective NMDA receptor antagonists” (Bioorg Med Chem Lett, 2007):
pIC50, pKi: −log10 of the molar value.

Key:
Glutamate NMDA receptor [1] = experiment: Inhibition of NMDA receptor in rat cortical cells assessed as NMDA-evoked increase in intracellular calcium level; type: cell-based
Summary of the method: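 Rat cortical cell culture loaded with Fluo-4/AM. Baseline and NMDA-evoked intracellular Ca2+ changes monitored by fluorimetry on a plate reader. Number of experiments (n) given per compound.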

Mus musculus [2] = experiment: Analgesic activity against formalin-induced pain in po dosed mouse; type: ADME, organism-based
Summary of the method: (§1)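 Fasted male NMRI mice (20–25 g) dosed orally with test drug or vehicle (5% Tween 80) 15 min before 20 µl of 1% formalin injected sc into right hindpaw. Licking/biting time read by visual observation at 20–25 min post-formalin (late phase). Percent decrease versus daily vehicle group; Mann–Whitney U-test; ED50 from Boltzmann sigmoidal fit.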

Rattus norvegicus = species on record: Rattus norvegicus; experiment: Inhibition of human recombinant NR1/NR2A receptor expressed in rat cortical cells assessed as NMDA-evoked increase in intracellular calcium level at 15 uM; type: cell-based
Summary of the method: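 Fluo-4/AM Ca2+ fluorimetry on a plate reader, applied to cells expressing recombinant NR1/NR2A receptors. Inhibition (%) of the NMDA-evoked intracellular Ca2+ increase measured at 15 µM compound.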

Mus musculus [3] = experiment: Analgesic activity against formalin-induced pain in mouse at 20 mg/kg, po; type: ADME, organism-based; set-up: dose 20 mg/kg, route oral; details: in vivo; summary of the method: as §1
[4] = biological target: Glutamate NMDA receptor (Rattus norvegicus) (UniProt P35439+Q00959+Q00960+Q00961+Q62645+Q8VHN2+Q9R1M7); experiment: Inhibition of NMDA receptor in rat cortical cells assessed as NMDA-evoked increase in intracellular calcium level at 0.1 uM; type: cell-based
Summary of the method: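 Rat cortical cell culture loaded with Fluo-4/AM. Baseline and NMDA-evoked intracellular Ca2+ changes monitored by fluorimetry on a plate reader. Read-out is inhibition of the NMDA-evoked Ca2+ rise, with percent inhibition taken at 0.1 µM compound. Number of experiments (n) given per compound.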

Glutamate NMDA receptor [5] = experiment: Displacement of [3H]Ro-256981 from NMDA receptor in rat forebrain membrane; type: cell membranes
Summary of the method: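 Binding assay on rat forebrain membrane using tritiated Ro-25,6981 as radioligand.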

SMILES	pIC50 (Glutamate NMDA receptor [1])	Activity (Mus musculus [3])	inhibition [4]	pKi (Glutamate NMDA receptor [5])	ED50 (Mus musculus [2])	inhibition (Rattus norvegicus)
O=C(c1cc(=O)c2cc(O)ccc2[nH]1)N1CCC(Oc2ccc(Cl)cc2)CC1	8.15	Not Active	–	–	–	5.1%
O=C(c1nc2ccc(O)cc2[nH]1)N1CCC(Cc2ccccc2)CC1	–	–	–	–	–	21%
O=C(c1cc(=O)c2cc(O)ccc2[nH]1)N1CCC(Oc2ccccc2)CC1	7.30	–	–	–	8.5 mg/kg	0.7%
C[C@H]([C@@H](O)c1ccc(O)cc1)N1CCC(Cc2ccccc2)CC1	–	–	–	–	–	-2.7%
O=C(c1cc(=O)c2cc3[nH]c(=O)oc3cc2[nH]1)N1CCC(Cc2ccccc2)CC1	7.66	–	–	–	> 20 mg/kg	-2.1%
O=C(c1cc2ccc(O)cc2[nH]1)N1CCC(Cc2ccccc2)CC1	–	–	–	–	–	15.6%
Cc1ccc(OC2CCN(C(=O)c3cc(=O)c4cc(O)ccc4[nH]3)CC2)cc1	8.21	–	–	8.38	8.2 mg/kg	-3.5%

More lines, main results first:

pIC50 (Glutamate NMDA receptor [1])	Activity (Mus musculus [3])	inhibition [4]	pKi (Glutamate NMDA receptor [5])	SMILES	ED50 (Mus musculus [2])	inhibition (Rattus norvegicus)
8.06	–	–	–	O=C(c1cc(=O)c2cc(O)ccc2[nH]1)N1CCC(Cc2ccc(F)cc2)CC1	9.5 mg/kg	-0.9%
7.96	–	–	–	Cc1ccc(CC2CCN(C(=O)c3cc(=O)c4cc(O)ccc4[nH]3)CC2)cc1	10.6 mg/kg	-2.4%
8.04	Not Active	–	–	O=C(c1cc(=O)c2cc(O)ccc2[nH]1)N1CCC(Cc2ccc(Cl)cc2)CC1	–	-5.1%
6.50	–	–	–	O=C(c1nc(=O)c2cc(O)ccc2[nH]1)N1CCC(Cc2ccccc2)CC1	–	13.9%
–	–	2.6%	–	CC(=O)Nc1ccc2[nH]c(C(=O)N3CCC(Cc4ccccc4)CC3)cc(=O)c2c1	–	12.4%
–	–	4.5%	–	O=C(c1cc(=O)c2ccccc2[nH]1)N1CCC(Cc2ccccc2)CC1	–	1.1%
8.04	Not Active	–	–	O=C(c1cc(=O)c2cc(O)ccc2[nH]1)N1CCC(Cc2ccccc2)CC1	–	8.9%
–	–	27.9%	–	O=C(c1cc(=O)c2ccc(O)cc2[nH]1)N1CCC(Cc2ccccc2)CC1	–	9.1%
7.60	–	–	–	O=C(c1cc2cc(O)ccc2[nH]1)N1CCC(Cc2ccccc2)CC1	–	17.2%
